Platelet DG rel = inhibitors of platelet dense granule secretion, primary screen, cell-based, MLPCN, human platelets | inhibition, %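 (compounds screened at 7.5 µM in platelet-rich plasma)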 | hit rate 0.22% among 300,000 | human platelet-rich plasma, SFLLRN dense granule ATP release, luminescence;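 active = mean replicate score, as percent of positive control, at or above 50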
SENP8 block-1 = human SENP8 protease inhibitors, primary screen, biochemical, fluorescence, Nedd8 protein substrate, uHTS; Sentrin-specific protease 8 (Homo sapiens), Q96LD8; recombinant SENP8; inhibition, % at 20 µM; hit rate 0.64% among 360,000; in the data active = inhibition mostly above about 40%, no sharp cut-off; inactive = mostly below about 27%
Target sequence (Q96LD8 whole entry, looked up): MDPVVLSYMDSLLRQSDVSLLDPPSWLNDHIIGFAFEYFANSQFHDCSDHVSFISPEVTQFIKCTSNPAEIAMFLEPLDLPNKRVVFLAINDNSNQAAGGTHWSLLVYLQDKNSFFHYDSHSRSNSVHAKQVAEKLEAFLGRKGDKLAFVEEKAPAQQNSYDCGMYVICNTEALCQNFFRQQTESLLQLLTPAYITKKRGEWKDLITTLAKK
SENP7 block = SENP7 protease inhibitors, primary screen, biochemical, luminescence, uHTS | AID 434973, 2010 | Sentrin-specific protease 7 (Homo sapiens), Q9BQF6 | hit rate 1.5% among 330,000 | inhibition, % at 5 µM | recombinant SENP7, Z-RLRGG-aminoluciferin luminescence, 40 min;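 active = inhibition above about 50% at the single test dose, limit read from the data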
SENP1 FRET inh = human SENP1 catalytic domain inhibitors, primary screen, biochemical, FRET, uHTS. inhibition, % at 10 µM. recombinant SENP1 catalytic domain, CyPet-SUMO1-YPet FRET cleavage. hit rate 0.21% among 360,000. Sentrin-specific protease 1 (Homo sapiens), Q9P0U3;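 active = inhibition at least 30% at 10 µM, raw YFP signal under a set limit, fluorescence ratio 0.5 to 1.5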
Target sequence (Q9P0U3 419-644 limits assumed): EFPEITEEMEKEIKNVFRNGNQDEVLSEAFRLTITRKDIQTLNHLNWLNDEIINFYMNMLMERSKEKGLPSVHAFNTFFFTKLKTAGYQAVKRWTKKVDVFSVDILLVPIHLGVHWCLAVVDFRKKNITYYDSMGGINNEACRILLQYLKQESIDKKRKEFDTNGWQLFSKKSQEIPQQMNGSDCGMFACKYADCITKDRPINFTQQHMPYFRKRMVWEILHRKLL
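Controls: no-enzyme wells low, DMSO-plus-enzyme wells high control. Test system: human recombinant His6-tagged SENP1 catalytic domain enzyme. Reagent: SFCypet-SUMO1-SFYpet FRET protein substrate, 25 nM final. Doses: one dose per compound, 10 µM, 0.5% DMSO. Detection: FRET, CFP and YFP emission. Timing: 50 min reaction at room temperature.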
SENP6 inh = SENP6 protease inhibitors, primary screen, biochemical, luminescence, uHTS | Sentrin-specific protease 6 (Homo sapiens), Q9GZR1 | Recombinant SENP6 catalytic domain, aminoluciferin luminescence | inhibition, % at 10 µM | hit rate 1.8% among 330,000 | AID 2599, 2010;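 active = inhibition above about 50% at the single tested dose, limit read from the data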
SENP8 block-2 = SENP8 protease inhibitors, primary screen, biochemical, luminescence; hit rate 1.2% among 330,000; inhibition, % at 10 µM; Sentrin-specific protease 8 (Homo sapiens), Q96LD8; purified SENP8, Z-RLRGG-aminoluciferin cleavage; in the data active = inhibition above about 50%
SENP8 conf-1 = SENP8 protease inhibitors, retest, confirmation, biochemical, luminescence, single concentration. shares compounds with SENP7 block. Recombinant SENP8, Z-RLRGG-aminoluciferin luminescence, 60 min. inhibition, % at 12.5 µM. hit rate 40% among 6,200. AID 488912, 2010;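 active = mean inhibition across replicates above about 50%, limit read from the data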
SENP6 confirm = SENP6 protease inhibitors, confirmation, biochemical, luminescence, single concentration | shares compounds with SENP7 block | recombinant SENP6, Z-RLRGG-aminoluciferin luminescence | inhibition, % at 12.5 µM | hit rate 58% among 6,200
SENP7 conf = SENP7 protease inhibitors, retest, confirmation, biochemical, luminescence, single concentration | AID 488917, 2010 | inhibition, % at 12.5 µM | hit rate 69% among 6,200 | shares compounds with SENP7 block | recombinant SENP7, Z-RLRGG-aminoluciferin luminescence, 40 min
Casp3 SENP sel = caspase-3 protease inhibitors, confirmation, selectivity assay for SENP inhibitor project, biochemical, single concentration; shares compounds with SENP7 block; purified caspase-3, Z-DEVD-aminoluciferin luminescence, 60 min; inhibition, % at 12.5 µM; hit rate 60% among 6,200;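 active = mean inhibition above about 50%, limit read from the data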
Target sequence (P42574 28-227 limits assumed): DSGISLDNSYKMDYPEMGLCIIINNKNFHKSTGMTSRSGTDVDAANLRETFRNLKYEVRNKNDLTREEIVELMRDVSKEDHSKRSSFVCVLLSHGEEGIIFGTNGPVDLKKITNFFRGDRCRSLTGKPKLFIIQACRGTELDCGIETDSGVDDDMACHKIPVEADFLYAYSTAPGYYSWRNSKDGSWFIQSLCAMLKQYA
Luc interf = luminescence interference (SENP counter-screen) | shares compounds with SENP7 block | Pre-incubated SENP8/Z-RLRGG-aminoluciferin, luciferase luminescence interference | inhibition, % at 12.5 µM | hit rate 39% among 6,200;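 active = mean inhibition above about 50% when retested at one dose, limit read from the data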
SENP8 conf-2 = human SENP8 protease inhibitors, confirmation, biochemical, Nedd8 protein substrate, single concentration | shares compounds with SENP8 block-1 | purified SENP8, Nedd8-AMC/pro-Nedd8 cleavage fluorescence, 30 min | inhibition, % at 25 µM | hit rate 15% among 1,400; in the data active = inhibition mostly above about 39%, no sharp cut-off; inactive = mostly below about 34%
Hits are given with their value; 0 = inactive; - = no result shown. An excerpt weighted towards active compounds, which were near 2.6% of everything screened.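 The calls were made as follows, unless noted: active = mean inhibition above about 50% in the one-dose retest (limit read from the data); inactive = the rest.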

SMILES | Platelet DG rel | SENP8 block-1 | SENP7 block | SENP1 FRET inh | SENP6 inh | SENP8 block-2 | SENP8 conf-1 | SENP6 confirm | SENP7 conf | Casp3 SENP sel | Luc interf | SENP8 conf-2
COc1ccc(NC(=S)Nc2ccc3nsnc3c2)cc1 | 0 | 52 | 89 | 0 | 96 | 95 | 0 | 90 | 84 | 0 | 0 | 71
O=C(O)c1cc(Cl)c(Cl)cc1C(=O)Nc1cccc2cccnc12 | 0 | 61 | 69 | 0 | 0 | 0 | 0 | 0 | 0 | 0 | 0 | 0
CCCCNC(=O)C1C(c2ccc(OC)cc2)=Nc2ccccc2N1C(=O)Cc1cc(OC)cc(OC)c1 (stereo not given) | - | 0 | - | 0 | - | - | - | - | - | - | - | -
COC(=O)c1cc(C(=O)Nc2nc3ccccc3[nH]2)cc([N+](=O)[O-])c1 | 0 | 0 | 0 | 0 | 0 | 0 | - | - | - | - | - | -
COC(=O)c1ccc(NC(=O)C(=O)c2cccn2C)cc1 | 73 | 30 | 95 | 0 | 95 | 93 | 94 | 97 | 102 | 97 | 80 | 0
CC1C(=O)N(Cc2cn(CCC3OCCO3)nn2)CCS(=O)(=O)N1Cc1ccc(-c2ccc(Cl)cc2)cc1 (stereo not given) | - | 0 | - | 0 | - | - | - | - | - | - | - | -
C=CCNC(=O)C1CC(=O)N(c2ccc(OCC(=O)N3CCCC3)cc2)C1 (stereo not given) | 0 | 0 | 0 | 0 | 0 | 0 | - | - | - | - | - | -
C/C(=N\N=C(/N)c1nonc1N)c1ccc2c(c1)OCO2 | 0 | 43 | 92 | 0 | 84 | 82 | 88 | 88 | 100 | 91 | 0 | 0
Cc1cc(C(=O)N2CCC2(C)C(=O)O)nn1C(C)(C)C (stereo not given) | - | 0 | - | 0 | - | - | - | - | - | - | - | -
CC1=CC(=C(C#N)c2nc3ccccc3s2)C=C(C)N1c1ccc(F)cc1 | 0 | 85 | 0 | 0 | 54 | 0 | 0 | 0 | 0 | 0 | 0 | 0
CCOC(=O)c1nn(-c2ccc(C)c(C)c2)c(=O)c2c(N)scc12 | 0 | 60 | 0 | 0 | 51 | 0 | 0 | 0 | 0 | 0 | 0 | 49
CC(C)C[C@H]1CNC(=S)N1C[C@H]1CCCN1C[C@H](Cc1ccc(O)cc1)N1C[C@H](CC(C)C)N(CCc2ccccc2)C1=S | - | 0 | - | 0 | - | - | - | - | - | - | - | -
COc1ccc(C2=NS(=O)(=O)N(C)C(C(=O)Nc3ccc(C(C)=O)cc3)=C2)cc1OC | 0 | 0 | 0 | 0 | 0 | 0 | - | - | - | - | - | -
CC1=NN(c2ccc(Cl)cc2)C(=O)C1C(c1ccccc1O)c1c(C)[nH]n(-c2ccc(Cl)cc2)c1=O (stereo not given) | 0 | 95 | 92 | 0 | 86 | 0 | 0 | 0 | 0 | 0 | 0 | 0
COc1ccccc1N1C(C)=CC(=C(C#N)c2nc3ccccc3s2)C=C1C | 0 | 67 | 0 | 0 | 61 | 0 | 0 | 0 | 0 | 0 | 0 | 0
CCC(CO)Oc1cc(NC(=O)c2ccccc2[N+](=O)[O-])c2ncn(C(C)C)c2c1 (stereo not given) | - | 0 | 0 | 0 | 0 | 0 | - | - | - | - | - | -
Nc1ccc(N2CCOCC2)c2nonc12 | 0 | 69 | 0 | 0 | 60 | 0 | 0 | 0 | 0 | 0 | 0 | 78
NS(=O)(=O)c1ccc(CNC(=O)c2ccc(NS(=O)(=O)c3cccs3)cc2)cc1 | - | 0 | 0 | 0 | 0 | 0 | - | - | - | - | - | -
CCOC(=O)N=S(N)(=O)c1ccccc1 (stereo not given) | 0 | 0 | 0 | 0 | 0 | 0 | - | - | - | - | - | -
COc1ccc(OCCCC(=O)OC(C)C(=O)Nc2ccc(S(N)(=O)=O)cc2)cc1 (stereo not given) | 0 | 0 | 0 | 0 | 0 | 0 | - | - | - | - | - | -
COc1ccccc1S(=O)(=O)N(C)C[C@H]1OCc2cnnn2CCCC(=O)N([C@@H](C)CO)C[C@@H]1C | - | 0 | - | 0 | - | - | - | - | - | - | - | -
COc1cc(O)c(CC=C(C)C)c(O)c1C(=O)CCc1ccc(O)cc1 | 0 | 54 | 0 | 0 | 77 | 70 | 0 | 77 | 83 | 0 | 0 | 0
COc1ccccc1NC(=O)COC(=O)c1c[nH]c(=O)[nH]c1=O | 0 | 0 | 0 | 0 | 0 | 0 | - | - | - | - | - | -
Cc1c(N2C(=O)/C(=C3/C(=O)N(C)c4ccccc43)SC2=S)c(=O)n(-c2ccccc2)n1C | 0 | 0 | 0 | 0 | 0 | 0 | - | - | - | - | - | -
COc1ccc(-c2cc(=O)n(-c3ccc([N+](=O)[O-])cc3)[nH]2)cc1 | 0 | 87 | 0 | 0 | 92 | 79 | 0 | 0 | 0 | 0 | 0 | 0
SMILES | Platelet DG rel | SENP8 block-1 | SENP7 block | SENP1 FRET inh | SENP6 inh | SENP8 block-2 | SENP8 conf-1 | SENP6 confirm | SENP7 conf | Casp3 SENP sel | Luc interf | SENP8 conf-2
O=C(COC(=O)c1ccc([N+](=O)[O-])s1)NNC(=O)c1ccccc1 | - | 48 | 0 | 0 | 70 | 75 | 0 | 88 | 0 | 0 | 0 | 86
CCOC(=O)c1cocc1C(=O)O | - | 0 | - | 0 | - | - | - | - | - | - | - | -
COc1cc(NC(C)CCCN)c2ncccc2c1 (stereo not given) | 0 | 47 | 84 | 0 | 64 | 0 | 0 | 69 | 0 | 97 | 0 | 81
NC1(C#Cc2ccc3c(=O)c4ccccc4sc3c2)CCCCC1 | - | 0 | 0 | 0 | 0 | 0 | - | - | - | - | - | -
CCC(C)[C@H]1CNCCN1CCc1cccc(F)c1 (stereo not given in full) | 0 | 0 | 0 | 0 | 0 | 0 | - | - | - | - | - | -
COc1ccc(OC)c(NC(=O)Nc2nnc([C@@H]3O[C@H](CO)[C@@H](O)[C@H]3O)s2)c1 | - | 0 | - | 0 | - | - | - | - | - | - | - | -
Cc1cc(C)cc(NC(=O)C2CCN(S(=O)(=O)c3ccc4[nH]c(=O)ccc4c3)CC2)c1 | 0 | 0 | 0 | 0 | 0 | 0 | - | - | - | - | - | -
CCC(C)(C)C1CCc2[nH]nc(C(=O)NC3CCCC3)c2C1 (stereo not given) | - | 0 | 0 | 0 | 0 | 0 | - | - | - | - | - | -
Cc1ccc(C)c(NC(=O)CN(C)C(=O)c2ccc(S(=O)(=O)N3CCCCCC3)cc2)c1 | - | 0 | 0 | 0 | 0 | 0 | - | - | - | - | - | -
COc1ccccc1C(=O)Nc1nnc(SCC(=O)NCc2ccco2)s1 | 0 | 0 | 0 | 0 | 0 | 0 | - | - | - | - | - | -
O=C1OC(Nc2cc(Br)cc3cccnc23)c2ccccc21 (stereo not given) | 0 | 41 | 92 | 0 | 94 | 0 | 0 | 63 | 51 | 0 | 0 | 0
CC(NC(=O)COC(=O)c1ccc([N+](=O)[O-])s1)c1ccccc1 (stereo not given) | 0 | 41 | 0 | 0 | 76 | 62 | 0 | 0 | 0 | 0 | 0 | 81

Compound activity: PubChem BioAssay, several laboratories
